Rows were chosen to be rich in hits. Some 4.1% of all compounds tested hit in one or more screens of this group.
FID counter: displaces DNA intercalator in HCV helicase counter-screen. AID 1845. 0.17% of 290,000 active. inhibition, % at 7.9 µM. DNA fluorescent intercalator displacement, fluorescence; in the data active = inhibition above about 37%;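 also: higher means more ethidium bromide displaced from hairpin DNA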
NS3 helicase inh: blocks Hepatitis C virus NS3 helicase unwinding. NS3 helicase DNA unwinding, Cy5 molecular beacon fluorescence. AID 1800. 0.56% of 290,000 active. inhibition, % at 10.9 µM;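 active = inhibition above the mean of all tested compounds plus 3 SD, set per campaign, cut at about 35% in these data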
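Compound dosing – single dose, 10.9 µM nominal final, DMSO 0.8% final · System – NS3 helicase fragment of HCV · Buffer or medium – MOPS pH 6.5, MgCl2, DTT, Tween20, BSA · Signal – Cy5 beacon fluorescence read at start and 1 h · Also added – annealed dual-labelled DNA beacon duplex, ATP-started · Schedule – 1 h at 25 °C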
MEKK2mut PB1 HTS: signal of MEK5 binding to mutant human MEKK2 PB1 domain; bead flow cytometry, Alexa488-MEK5 binding to MEKK2 mutant; percent response, % at 10 µM; 0.35% of 290,000 active; AID 1530; in the data active = percent response above about 24%, passing the limit was not always enough
T cruzi inh: T. cruzi replication inhibition; T. cruzi beta-gal in NIH3T3, luminescence, 90 h; inhibition, % (no concentration beside the values); 1.4% of 300,000 active;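 active = mean inhibition across valid replicates above about 55%, limit read from the data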;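 also: signal also drops with host cell toxicity which is not excluded here; higher percent means less beta-gal luminescence so fewer parasites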
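assay system = mouse NIH/3T3 fibroblasts infected with β-gal-expressing T. cruzi Tulahuen C4 | input = 5,000 NIH/3T3 host cells per well | buffer or medium = DMEM plus 2% FBS | timing = 3 h host attachment, then at least 90 h co-culture | measured by = GalScreen luminescence, 60 min | evaluation = luminescence reflecting intracellular parasite burden, expressed as percent inhibition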
MEKK3 PB1 HTS: raises or lowers MEK5 binding to the human MEKK3 PB1 domain; bead-based flow cytometry, Alexa488-MEK5 binding to MEKK3; actives lie on both sides; 0 = blocked by unlabeled MEK5, 100 = vehicle; binding response (% of control), % at 10 µM; 1.4% of 290,000 active; AID 1529;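 active = binding response more than 3 SD above or below the average of its plate-row segment, actives on both sides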;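 also: Alexa488 bead fluorescence after subtracting the streptavidin-only scavenger bead signal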
Target sequence (Q99759 whole entry, looked up, the tested form may be a part): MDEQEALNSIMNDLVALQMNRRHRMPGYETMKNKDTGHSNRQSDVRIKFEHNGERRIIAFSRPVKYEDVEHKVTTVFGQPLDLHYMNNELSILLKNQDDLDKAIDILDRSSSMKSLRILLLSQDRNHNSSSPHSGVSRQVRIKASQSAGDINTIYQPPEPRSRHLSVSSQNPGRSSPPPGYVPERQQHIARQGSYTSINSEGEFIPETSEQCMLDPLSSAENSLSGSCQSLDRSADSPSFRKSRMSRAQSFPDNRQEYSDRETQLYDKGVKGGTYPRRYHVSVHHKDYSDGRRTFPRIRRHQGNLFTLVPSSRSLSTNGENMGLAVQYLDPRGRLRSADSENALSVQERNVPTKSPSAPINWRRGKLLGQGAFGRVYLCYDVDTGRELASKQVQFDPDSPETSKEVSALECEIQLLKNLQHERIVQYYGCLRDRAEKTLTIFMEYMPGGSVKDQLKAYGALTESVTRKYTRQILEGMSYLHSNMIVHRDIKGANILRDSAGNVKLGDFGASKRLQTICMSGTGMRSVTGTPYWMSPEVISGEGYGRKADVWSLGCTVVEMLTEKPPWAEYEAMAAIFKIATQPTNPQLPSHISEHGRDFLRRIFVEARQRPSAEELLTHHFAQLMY
MEKK2wt PB1 HTS: raises or lowers MEK5 binding to wildtype human MEKK2 PB1 domain. Q9Y2U5. bead flow cytometry, Alexa488-MEK5 binding to MEKK2 WT; actives lie on both sides. binding response (% of control), % at 10 µM. 1.1% of 290,000 active; in the data active = binding response below about 67% or above about 130%
Numbers stand for hits; 0 = inactive; - = no result given; + = active, no number; [ ] = dose if it differs, or a comment.

SMILES | FID counter | NS3 helicase inh | MEKK2mut PB1 HTS | T cruzi inh | MEKK3 PB1 HTS | MEKK2wt PB1 HTS
CC(C)N1CCc2c(sc(NC(=O)c3cc4cc([N+](=O)[O-])ccc4s3)c2C(N)=O)C1 | 0 | 0 | 0 | 0 | 0 | 0
Cc1cc(C)c2nc(N3CCC(C(=O)NCCCN4CC(C)CC(C)C4)CC3)sc2c1 (configuration not stated) | 0 | 0 | 0 | 59 | 0 | 0
C=CCN1C(=O)C2(NNc3ccccc3O2)c2ccccc21 (configuration not stated) | 0 | 0 | 0 | 0 | 0 | 0
COc1ccc(-c2nnc(NC(=O)c3ccc(S(=O)(=O)N4CCCc5ccccc54)cc3)o2)cc1 | 0 | 0 | - | 63 | - | -
CCN(CC)S(=O)(=O)c1ccc(N2CCN(C)CC2)c(NC(=O)COc2ccc(F)cc2Cl)c1 | - | - | - | 59 | - | -
CC(C)OC(=O)CSc1nnc2c(n1)[nH]c1ccc(F)cc12 | 0 | 0 | 0 | 0 | 0 | 0
CC(=O)Nc1nc(C)c(-c2csc(Nc3cccc(C(C)=O)c3)n2)s1 | 0 | 0 | 0 | 0 | 0 | 0
COc1ccc(Nc2nc(-c3cccs3)nc3ccccc23)cc1S(=O)(=O)N1CCOCC1 | - | - | - | 55 | - | -
O=C(Nc1nc(-c2ccccc2)cs1)c1ccccc1NS(=O)(=O)c1ccc(F)cc1 | 0 | 0 | 0 | 0 | 0 | 0
C=CCOc1ccc(CN(C)CC(=O)Nc2ccc3c(c2)CCC3)cc1 | 37 | 0 | 0 | 0 | 0 | 0
CC(C)N1C/C(=C/c2cccnc2)C(=O)/C(=C/c2cccnc2)C1 | 0 | 0 | 0 | - | 0 | 0
Cc1ccc(S(=O)(=O)Nc2cc(C(=O)N3CCOCC3)ccc2N2CCCCC2)cc1 | 0 | 0 | 0 | 0 | 0 | 0
O=C1c2cccc3cc([N+](=O)[O-])cc(c23)C(=O)N1CCN1CCCC1 | 72 | 0 | 0 | 56 | 0 | 0
Cc1ccccc1C(=O)Nc1ccc(C(=O)N/N=C/c2ccc(O)cc2)cc1 | 0 | 0 | 0 | 0 | 0 | 59[inhibitor]
CCOc1cc(CNCCN2CCOCC2)ccc1OCc1ccccc1Cl | 0 | 0 | 0 | 56 | 0 | 0
CN(C)CCn1c(=O)n(Cc2ccco2)c(=O)c2c3c(sc21)CCCCC3 | 0 | 0 | 0 | 55 | 0 | 0
Cc1cc(NC(=O)c2cccs2)n(-c2nc3ccccc3[nH]2)n1 | 0 | 0 | 0 | 58 | 0 | 0
CN1CCc2cc3c(c4c2[C@H]1[C@H](O)c1ccccc1-4)OCO3 | 97 | 0 | 0 | 0 | 0 | 0
COC(=O)[C@@H]1Cc2c([nH]c3ccccc23)C(C)(C)N1C(=O)CCl | 0 | 0 | 0 | 63 | 0 | 0
CC(/C=N/NC(=O)c1nnn(-c2nonc2N)c1CN1CCCCC1)c1ccccc1 (configuration not stated) | - | - | - | 0 | - | -
CC1=CC(=O)C2=C(C)CC[C@@H]3[C@H](OC(=O)[C@H]3C)[C@@H]12 | - | - | 0 | 0 | 0 | 0
Cn1c(-c2ccccc2)cc2c3no[n+]([O-])c3ccc21 | 0 | 0 | 0 | 73 | 0 | 0
COc1cccc(N2CCN(c3nc(C)cc(=O)[nH]3)CC2)c1 | 0 | 0 | 0 | 0 | 0 | 0
COc1ccc(CCNC(=O)CCC(=O)n2ncc3ccc(Cl)cc32)cc1OC | 0 | 0 | 0 | 0 | 0 | 0
Cc1cccc(CC(=O)N2CCN(C(=O)c3ccco3)CC2)c1 | 0 | 0 | 0 | 0 | 0 | 0
SMILES | FID counter | NS3 helicase inh | MEKK2mut PB1 HTS | T cruzi inh | MEKK3 PB1 HTS | MEKK2wt PB1 HTS
COc1ccc(-c2noc(CCC(=O)NC3CCN(Cc4ccccc4)CC3)n2)cc1 | 0 | 0 | 0 | 0 | 0 | 0
S=C1Cc2ccccc2N1 | 0 | 0 | 0 | 59.9 | 0 | 0
COCCCn1c(O)c(/C=C2\N=C(C#N)C(=Nc3ccc(C)cc3)O2)sc1=S | 0 | 0 | 0 | 0 | 0 | 33[inhibitor]
CCCC[n+]1ccn(-c2nc3ccccc3nc2[N-]S(=O)(=O)c2cccs2)c1 | 0 | 0 | 0 | 0 | 0 | 0
CN(C)CCCNc1c2c(nc3cc(-c4cccc(F)c4)nn13)CCC2 | 0 | 0 | 0 | 68 | 0 | 0
COc1ccc(C(NC(=O)/C=C/c2ccco2)c2ccc(OC)cc2)cc1 | 0 | 0 | 0 | 0 | 0 | 0
COc1ccc(NC(=O)Nc2nnc(C(C)(C)C)s2)cc1 | 0 | 0 | 0 | 0 | 0 | -4.0
O=C(CN1CCCC1)N1c2ccccc2Sc2ccc(Cl)cc21 | 0 | 0 | 0 | 0 | 0 | 0
Cc1cc(C(=O)N/N=C/c2ccc([N+](=O)[O-])s2)c2ccccc2n1 | 0 | 0 | 0 | 61.3 | 0 | 0
O=C(Nc1nc2c(F)cc(F)cc2s1)c1ccccn1 | 0 | 0 | 0 | 61.2 | 0 | 0
CC(=O)c1ccc(NC(=O)C(C)N2CCN(C/C=C/c3ccccc3)CC2)cc1 (configuration not stated) | 0 | 0 | + | 0 | 191 | 0
Cc1cccc(NS(=O)(=O)c2cc(C(=O)N3CCc4ccccc4C3)ccc2Cl)c1C | 0 | 0 | 0 | 60 | 0 | 0
CCCCCN(C(=O)CCC(=O)OC(C)C(=O)c1ccccc1)c1c(N)n(CCCC)c(=O)[nH]c1=O (configuration not stated) | - | - | - | 0 | - | -
COc1ccccc1NC(=O)c1cc([N+](=O)[O-])ccc1N1CCOCC1 | 0 | 0 | 0 | 0 | 0 | 0
Cc1ccc2oc(Nc3nc(-c4ccccc4)cc(=O)[nH]3)nc2c1 | 0 | 0 | 0 | 75 | 0 | 0
CCOC(=O)c1nnn(-c2ccc([N+](=O)[O-])cc2[N+](=O)[O-])c1C | 0 | 0 | 0 | 96 | 0 | 0
O=C(Nc1cccc(N2CCCC2)c1)c1cccs1 | 0 | 0 | 0 | 57 | 0 | 0
Cc1ccc2[nH]c(=O)c(CN(CCCN(C)C)C(=S)NCCc3ccccc3)cc2c1 | 0 | 0 | 0 | 84 | 0 | 0
COc1ccc(S(=O)(=O)N2CCCC2CNC(=O)C(=O)NCc2ccccc2Cl)cc1 (configuration not stated) | - | - | - | 0 | - | -
COc1ccccc1N(Cc1ccccc1)S(=O)(=O)c1cccc(C(=O)Nc2ccc(C)cn2)c1 | - | - | - | 62 | - | -
O=C1CSC(c2cccc([N+](=O)[O-])c2)N1c1ccccc1F (configuration not stated) | 0 | 0 | 0 | 0 | 0 | 0
CC(OC(=O)CN1C(=O)NC2(CCCC2)C1=O)C(=O)c1ccccc1 (configuration not stated) | - | - | - | 0 | - | -
Cn1c(=O)c([N+](=O)[O-])c(Cl)c2ccccc21 | 0 | 0 | 0 | 88 | 0 | 0
COc1ccc(Cc2noc(CN3CCN(Cc4cccc(Cl)c4)CC3)n2)cc1OC | 0 | 0 | 0 | 60 | 0 | 0

Screening results (PubChem)
